We go through 15 compounds from publication PMC6467756 (Journal of medicinal chemistry, 2019).

As usually defined, the IC50 is the concentration that inhibits the measured activity by half.

“Also recorded” adds a separate entry of the source. Where two headings read alike, the source gives them in different places.

For series [1], the system named is human GLO1. The conditions noted are these: cited from earlier work.
For series [2], the target named is T1, Recombinant human glyoxalase I (GLO1) (Homo sapiens, UniProt Q04760).
T1 sequence (Q04760 2-184 limits assumed): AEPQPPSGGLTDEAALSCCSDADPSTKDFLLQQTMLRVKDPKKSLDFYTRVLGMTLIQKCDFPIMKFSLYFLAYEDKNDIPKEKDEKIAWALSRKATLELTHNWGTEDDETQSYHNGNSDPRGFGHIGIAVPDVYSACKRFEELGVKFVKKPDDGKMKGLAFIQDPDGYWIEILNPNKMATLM
As to the kind of experiment: Human Glyoxalase 1 enzyme assay. The class given is biochemical. The conditions noted are these: for GLO1 inhibition compared with 8-MSQ, in words: SAR statement. In short, it runs like this: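 Recombinant human GLO1 (40 ng) was preincubated 15–20 min with test compound in 100 mM sodium phosphate, pH 7.0. Substrate was GSH and methylglyoxal (each from 100 mM stock) mixed in buffer and left 20 min at room temperature to form hemithioacetal, then added. DMSO ≤5% final. A240 read every minute for 8 min. Rates were normalized to the uninhibited control (100%) after no-enzyme background subtraction. IC50s were benchmarked against a reference N-hydroxypyridone inhibitor. Library screens used 200 and 50 µM fragment, with a >50% inhibition hit threshold.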

The subject of series [3] is mice. As to the kind of experiment: Observational assessment of toxicity after i.p. dosing. The class given is in vivo.
The test system of series [4] is MG levels in brain. As to the kind of experiment: Brain methylglyoxal. The conditions noted are these: for MG per mg brain tissue: mice, 30-240 min post-dose, vehicle 1.1 ± 0.3. Type of series: in vivo. In short, it runs like this: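 Separate mouse cohort dosed i.p. at 12.5 or 25 mg/kg. Brains collected at 30, 60, 120 and 240 min post-dose, n=3 per time point. Under isoflurane, mice were perfused transcardially with PBS, then brains were weighed, flash-frozen and stored at −80 °C. Tissue was minced, extracted with acetonitrile, bead-homogenized, centrifuged and filtered (2 µm). MG was quantified by LC-MS/MS against an 11-point 5–5000 ng/mL curve spiked into blank brain, expressed per mg wet tissue.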

Series [5] deals with FVB/NJ mice. Put plainly: Forced swim test. The class given is in vivo. The conditions noted are these: 12.5 mg/kg i.p., 120 min before test, p=0.041.
Series [6] relates to FVB/NJ mice. Put plainly: Open field test. Type of series: in vivo. The conditions noted are these: 12.5 mg/kg i.p., 90 min after injection, 30 min test. A digest of the protocol:
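Male and female FVB/NJ mice, 108–148 days old, tested in the light phase, were given 12.5 mg/kg i.p. or vehicle ([…]). After 90 min in the home cage, each was placed centrally in a 43×43×33 cm chamber under dim light inside a sound- and light-attenuating box for 30 min of free exploration. An infrared beam grid tracked distance traveled.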

`O=c1cc(-c2ccccc2)cc(-c2ccccc2)n1O` [Chugai-1, 1-hydroxy-4,6-diphenylpyridin-2(1H)-one, reference compound]: the IC50 in series [1] (value reported in the original literature report) was 1.19 µM; in series [2], 1.9 ± 0.2 µM.

As to `COCCCn1ccc2cc(-c3cc(-c4ccccc4)cc(=O)n3O)cnc21` [Chugai-3d], the IC50 in series [1] (reported by Chugai Pharmaceuticals) was 0.011 µM.

Regarding `Cc1ccc2cccc(NS(C)(=O)=O)c2n1` [Compound 7, N-(2-Methylquinolin-8-yl)methanesulfonamide], the “loss of affinity compared to 8-MSQ” value in series [2] (ratio of IC50 values vs 8-MSQ) is recorded as ~ 2 fold.

On to `O=S(=O)(Nc1cccc2cccnc12)c1ccccc1` [Compound 8, N-(Quinolin-8-yl)benzenesulfonamide], for which, in series [2] (ratio of IC50 values vs 8-MSQ), the “improvement in inhibition relative to 8-MSQ” value was determined as 2 fold.

Regarding `CS(=O)(=O)Nc1cccc2cccnc12` [Compound 8-MSQ, N-(Quinolin-8-yl)methanesulfonamide], the “inhibition in second MBP library screening” value in series [2] (fragment concentration 50 μM) is “essentially complete inhibition”.

In the case of `Cc1ccc2cccc(NS(=O)(=O)c3ccccc3)c2n1` [Compound 9, N-(2-Methylquinolin-8-yl)benzenesulfonamide], the “GLO1 inhibition compared with 8-MSQ, in words” value in series [2] is listed as “slight increase in inhibition”.

Consider `COc1ccccc1S(=O)(=O)Nc1cccc2cccnc12` [Compound 17, 2-Methoxy-N-(quinolin-8-yl)benzenesulfonamide], for which, in series [2], the “GLO1 inhibition compared with 8-MSQ, in words” value is “not tolerated”.

`N#Cc1ccccc1S(=O)(=O)Nc1cccc2cccnc12` [Compound 20, 2-Cyano-N-(quinolin-8-yl)benzenesulfonamide]: the “GLO1 inhibition compared with 8-MSQ, in words” value in series [2] is “not tolerated”.

Turning to `O=S(=O)(Nc1cccc2cccnc12)c1ccccn1` [Compound 23, N-(Quinolin-8-yl)pyridine-2-sulfonamide], the “improvement in inhibition relative to 8-MSQ” value in series [2] (ratio of IC50 values vs 8-MSQ) is given as ~ 14 fold.

Regarding `CS(=O)(=O)Nc1ccc(-c2ccncc2)c2cccnc12` [Compound 38, N-(5-(Pyridin-4-yl)quinolin-8-yl)methanesulfonamide], the “GLO1 inhibition compared with 8-MSQ, in words” value in series [2] is listed as “not well tolerated”.

Consider `CS(=O)(=O)Nc1ccc(-c2cncnc2)c2cccnc12` [Compound 39, N-(5-(Pyrimidin-5-yl)quinolin-8-yl)methanesulfonamide], for which the “GLO1 inhibition compared with 8-MSQ, in words” value in series [2] is “not well tolerated”.

For the compound `CS(=O)(=O)Nc1ccc(N2CCCCC2)c2cccnc12` [Compound 45, N-(5-(Piperidin-1-yl)quinolin-8-yl)methanesulfonamide], the “GLO1 inhibition compared with 8-MSQ, in words” value in series [2] is “not well tolerated”.

On to `CS(=O)(=O)Nc1ccc(N2CCOCC2)c2cccnc12` [Compound 46, N-(5-Morpholinoquinolin-8-yl)methanesulfonamide], for which the “GLO1 inhibition compared with 8-MSQ, in words” value in series [2] is “not well tolerated”.

With `O=S(=O)(Nc1ccc(-c2ccc(Cl)cc2)c2cccnc12)c1ccccn1` [Compound 48, N-(5-(4-Chlorophenyl)quinolin-8-yl)pyridine-2-sulfonamide], in series [3] (i.p. doses of 50 mg/kg and higher), the observed toxicity entry is recorded as “visibly toxic”.

Turning to `COc1cc(CCc2cc(NS(=O)(=O)c3ccccn3)c3ncccc3c2)cc(OC)c1` [Compound 60, N-(6-(3,5-Dimethoxyphenethyl)quinolin-8-yl)pyridine-2-sulfonamide], in series [4] (12.5 mg/kg i.p., between 30 and 240 min post-dose), the “increase of MG levels in brain vs vehicle-treated mice” value is given as “approximately 11 fold”. Moreover, the “MG per mg brain tissue” value in series [4] (12.5 mg/kg i.p.) is listed as 11.8±4.1 ng/mg of brain tissue; in series [4] (25 mg/kg i.p.) it was 14.1±3.1 ng/mg of brain tissue. For the same compound, the “increase in brain MG levels compared to vehicle-treated mice” value in series [4] (summary statement in discussion) is given as over 10 fold. In addition, in series [5], the “immobility in the FST vs vehicle” value is listed as “reduction in percent immobility; also recorded: significant decrease in the time spent immobile; also recorded: reduced immobility”. In series [3] (doses up to 100 mg/kg i.p.), the “observational assessment of toxicity” value was “no adverse responses”. In series [6], the “locomotor activity in open field vs vehicle” value was “no effect”.
